The source made the active and inactive calls.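 Rule for the calls: active = fitted curve reaching 35% inhibition at both 405 and 600 nm absorbance, in duplicate, within twice the top valid dose; inactive = the rest, including signal rising instead of falling.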

The test system of the first assay is P. aeruginosa growth with EDDHA, OD600, 24-30 h. Put plainly: iron-limited Pseudomonas aeruginosa growth inhibition – whole organism, OD600, EDDHA, dry powder, set 7, dose response (AID 624064).
Details: not given
In outline:
(§1)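 system = Pseudomonas aeruginosa whole cells, strain ATCC 15692 | amount = bacterial inoculum at final OD600 of 0.0000005 | buffer or medium = succinate M9 medium, pH 7.0, iron-limited with 2 µM EDDHA (final) | detection = OD600 absorbance | times = bacterial growth with compound for 24-30 h at 37 °C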
`CCCCC(C#N)c1ccc(F)cc1` (stereo not given): the AC35 is > 120 µM (inactive).

Test system in another assay: not listed separately
Described as above. The conditions noted are these: P. aeruginosa growth with EDDHA, OD600, 24-30 h; at 120 µM (top of the series). In outline: as §1
`COCCNC(C#N)c1ccc(Cl)cc1` (stereo not given): the activity change, negative = inhibition is -0.512% (inactive).
Same read-out and setting: the same measure for `CCCCC(C#N)c1ccc(Cl)cn1` (stereo not given): -2.96% (inactive).
As for `CCCCC(c1ccc(Cl)cc1)c1nn[nH]n1` (stereo not given), the activity change, negative = inhibition is -5.82% (inactive).
On the same count and under the same terms, the same measure for `N#Cc1cccc(C(C#N)c2ccc(F)cc2)n1` (stereo not given): -25.4% (inactive).
Consider `COCCC(C#N)c1ccc(F)cc1` (stereo not given), for which the activity change, negative = inhibition was -1.09% (inactive).
As to `Clc1ccc(C(c2cccc(Cl)n2)c2nn[nH]n2)cc1` (stereo not given), the activity change, negative = inhibition was 11.3% (inactive).
The same measure, in the same setting: the same measure for `N#CC(c1ccc(Cl)cc1)c1ccccn1` (stereo not given): -30.8% (inactive); for `CCCCC(C#N)c1ccccn1` (stereo not given): 11% (inactive); for `CCCCC(C#N)c1ccc(Cl)cc1` (stereo not given): 13.2% (inactive).
As for `CCCCC(C#N)c1ccc(F)cn1` (stereo not given), the activity change, negative = inhibition was -4.82% (inactive).
The same measure, in the same setting: with `N#CC(c1ccc(Cl)cc1)N1CCCC1` (stereo not given) the figure was -7.6% (inactive).
Same read-out and setting: with `COCCOCCC(C#N)c1ccc(F)cc1` (stereo not given) the figure was -18.1% (inactive); with `CN(C)CCCC(C#N)c1ccc(Cl)cc1` (stereo not given), -12.9% (inactive); with `N#CC1c2ccc(Cl)cc2CCc2cccnc21` (stereo not given), 31.2% (inactive).
The same measure, in the same setting: the same measure for `COCCC(C#N)c1ccc(Cl)cc1` (stereo not given): -16.8% (inactive); for `COCCOCCC(C#N)c1ccc(Cl)cc1` (stereo not given): 2.11% (inactive).
Consider `N#CC(c1ccc(F)cc1)c1cccc(Cl)n1` (stereo not given), for which the activity change, negative = inhibition was -35.8% (inactive).
The same measure, in the same setting: the same measure for `CN(C)CCCC(C#N)c1ccc(F)cc1` (stereo not given): -34.3% (inactive).
As for `N#CC(c1ccc(C(F)(F)F)c(Cl)n1)c1ccccc1OC(F)(F)F` (stereo not given), the activity change, negative = inhibition is -8.43% (inactive).
